Drawing on ChEMBL document CHEMBL4004815, “(-)-Neocaryachine, an Antiproliferative Pavine Alkaloid from Cryptocarya laevigata, Induces DNA Double-Strand Breaks” (J Nat Prod, 2017), this text covers IC50 and Activity for six compounds.

Structures are written as SMILES. Activity calls are given as the source filed them. No cut-off for these calls is given here.

Test [1] concerns A549. The test is described as follows: Antiproliferative activity against human A549 cells after 72 hrs by SRB assay. The format is functional, cell-based. The settings on record: A549, 72 h. The method in brief: (§1)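 Cells seeded at 4000−12 000 per well, density set by the line's doubling time. Compounds were added in DMSO, at most 0.1% v/v. After 72 h exposure, attached cells were fixed with 10% TCA, stained with 0.04% SRB, and the dye was solubilised in 10 mM Tris base. KB-VIN was maintained in 100 nM VIN.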

Test [2] has as its system MCF7. The test is described as follows: Antiproliferative activity against human MCF7 cells after 72 hrs by SRB assay. As to conditions: MCF7, 72 h. The format is functional, cell-based. The procedure, abridged: (§2)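 Cells seeded at 4000−12 000 per well, density set by the line's doubling time. Compounds were added in DMSO, at most 0.1% v/v. After 72 h exposure, attached cells were fixed with 10% TCA, stained with 0.04% SRB, and the dye was solubilised in 10 mM Tris base. Absorbance read at 515 nm. IC50 is 50% reduction relative to untreated cells, averaged over at least three independent experiments in duplicate. KB-VIN was maintained in 100 nM VIN.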
For orientation: Sulforhodamine B stains cellular protein and so reports cell mass.

Test [3] in a line: Antiproliferative activity against human KBVIN cells after 72 hrs by SRB assay. The class given is functional, cell-based. The procedure, abridged:
as §2

Test [4] relates to KB. The test is described as follows: Antiproliferative activity against human KB cells after 72 hrs by SRB assay. The format is functional, cell-based. The procedure, abridged:
as §1

The subject of test [5] is MDA-MB-231. Briefly: Antiproliferative activity against human MDA-MB-231 cells after 72 hrs by SRB assay. The format is functional, cell-based. The settings on record: MDA-MB-231, 72 h. The procedure, abridged:
as §1

The species entered for test [6] is Homo sapiens. The test is described as follows: Induction of DNA double strand breaks in human KBVIN cells assessed as increase in gamma-H2AX positive nuclei after 24 hrs by DAPI staining-based confocal fluorescence microscopic method. The class given is cell-based. The procedure, abridged:
(§3)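 KB-VIN cells on chamber slides 24 h, then compound (0.3 and 3.0 µM) or 0.1% DMSO for 24 h. Fixed in ice-cold 4% paraformaldehyde/PBS, permeabilised with 0.5% Triton X-100. Stained with mouse anti-α-tubulin (FITC secondary), rabbit anti-γ-H2AX (Alexa Fluor 546 secondary) and DAPI. Imaged by confocal microscopy as stacked images.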

For test [7], the species on record is Homo sapiens. Briefly: Induction of morphological changes of microtubule in human KBVIN cells at 3 uM after 24 hrs by DAPI staining-based confocal fluorescence microscopic method. The format is cell-based. The procedure, abridged:
as §3

Test [8] deals with KBVIN. Briefly: Cell cycle arrest in human KBVIN cells assessed as accumulation at S phase at 3 to 10 uM after 24 to 48 hrs by propidium iodide staining-based flow cytometric method. The format is functional. The method in brief:
(§4)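 KB-VIN (P-gp-overexpressing MDR KB subline, maintained with 100 nM vincristine) seeded 24 h before treatment. Compound exposure 24 or 48 h, vehicle 0.1% DMSO; 5-FU and CA-4 (10 nM, 24 h) served as S and G2/M arrest controls. DNA content read by propidium iodide staining and flow cytometry. Experiments repeated at least three times.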

Test [9] relates to KBVIN. Briefly: Cell cycle arrest in human KBVIN cells at 0.3 uM after 24 hrs by propidium iodide staining-based flow cytometric method. The format is functional. The method in brief: as §4
A general note: In flow cytometry, cells or beads pass a laser one at a time.

Test [10] has as its system KBVIN. The test is described as follows: Induction of apoptosis in human KBVIN cells assessed as nuclear fragmentation at 0.3 to 3 uM after 24 hrs by DAPI staining-based confocal fluorescence microscopic method. The class given is functional, cell-based. The method in brief: as §3
The test system of test [11] is KBVIN. The test is described as follows: Cell cycle arrest in human KBVIN cells assessed as accumulation at sub-G1 phase at 0.3 uM after 48 hrs by propidium iodide staining-based flow cytometric method. The format is functional. The method in brief:
as §4

The species entered for test [12] is Homo sapiens. The test is described as follows: Induction of DNA double strand breaks in human KBVIN cells assessed as increase in gamma-H2AX positive nuclei at 20 uM after 24 hrs by DAPI staining-based confocal fluorescence microscopic method. The class given is cell-based. The procedure, abridged:
(§5)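 KB-VIN cells on chamber slides were dosed 24 h after seeding and treated for 24 h, with 0.1% DMSO as control. Cells were fixed in ice-cold 4% paraformaldehyde/PBS and permeabilised with 0.5% Triton X-100. Staining used mouse anti-α-tubulin with FITC secondary, rabbit anti-γ-H2AX with Alexa Fluor 546 secondary, and DAPI for nuclei. Stacked confocal images were examined.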

In test [13] the test system is KBVIN. Briefly: Cell cycle arrest in human KBVIN cells assessed as accumulation at S phase at 20 uM after 24 to 48 hrs by propidium iodide staining-based flow cytometric method. The class given is functional. The method in brief: (§6)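 KB-VIN cells were seeded 24 h before dosing, then exposed for 24 or 48 h, with 0.1% DMSO as the vehicle control. DNA content was stained with propidium iodide and cell-cycle distribution (sub-G1, S, G2/M) analysed by flow cytometry. Experiments were repeated at least three times.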

The species named for test [14] is Homo sapiens. Briefly: Induction of morphological changes of microtubule in human KBVIN cells at 20 uM after 24 hrs by DAPI staining-based confocal fluorescence microscopic method. The format is cell-based. The procedure, abridged: as §5
The subject of test [15] is KBVIN. The test is described as follows: Cell cycle arrest in human KBVIN cells assessed as increase in cell levels at sub G1 phase at 20 uM after 48 hrs by propidium iodide staining-based flow cytometric method. The class given is functional. The method in brief:
as §6

As a reminder, the IC50 is the concentration that inhibits the measured activity by half. A lower IC50 goes with inhibition by little substance. As for `COc1cc2c(cc1O)[C@@H]1Cc3cc(OC)c(OC)cc3[C@H](C2)N1C`, the IC50 in test [1], in test [2], in [3], in test [4] and in test [5] was greater than 40 µM each time.
Consider `CC(=O)O[C@H]1C(=O)[C@@]2(C)[C@H]([C@H](OC(=O)c3ccccc3)[C@]3(O)C[C@H](OC(=O)[C@H](O)[C@@H](NC(=O)c4ccccc4)c4ccccc4)C(C)=C1C3(C)C)[C@]1(OC(C)=O)CO[C@@H]1C[C@@H]2O` [PACLITAXEL], for which the IC50 in [2] came to 0.0104 µM; in test [3] it was 1.93 µM.
Turning to `COc1cc2c(cc1O)C[C@H]1c3cc4c(cc3C[C@@H]2N1C)OCO4`, the IC50 in [1] was 3.98 µM; in [2] it was 7.42 µM; in test [3], 5.91 µM; in test [4], 5.49 µM; in [5], 5.71 µM.
As for `COc1ccc2c(c1O)[C@@H]1Cc3cc4c(cc3[C@H](C2)N1C)OCO4`, the IC50 in test [1] worked out at 0.064 µM; in test [2] it was 0.413 µM; in test [3], 0.241 µM; in test [4], 0.228 µM; in [5] it was 0.264 µM. In addition, in test [6], the Activity entry was “Dose-dependent effect”. The result in test [7], in test [8], in [10] and in test [11] was Active. The result in [9] was inactive.
Take `C[N+]1([O-])[C@H]2Cc3cc4c(cc3[C@@H]1Cc1cc3c(cc12)OCO3)OCO4` (some centres not stated): the IC50 was 29.3 µM in test [1]; greater than 40 µM in test [2]; greater than 40 µM in test [3]; 35.5 µM in test [4]; 41 µM in [5].
For the compound `CN1[C@H]2Cc3cc4c(cc3[C@@H]1Cc1cc3c(cc12)OCO3)OCO4` [ESCHOLTZINE], the 50% inhibitory concentration (IC50) was 8.71 µM in [1]; 26.6 µM in [2]; 19.8 µM in test [3]; 17 µM in test [4]; 26.1 µM in test [5]. Besides, the result in test [12], in test [13] and in test [14] was inactive. In [15], the result was Active.
